Measured values taken from ChEMBL document CHEMBL2375283, “Design and synthesis of 1-aryl-5-anilinoindazoles as c-Jun N-terminal kinase inhibitors” (Bioorg Med Chem Lett, 2013).

Experiments:
[1] = Drug uptake in C57BL6 mouse brain at 10 mg/kg, ip after 2 hrs; type: ADME, organism-based; design: dose 10 mg/kg, route intraperitoneal; details: read-out: Drug uptake
Summary of the method: (§1)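 C57Bl6 mice (n = 3) were given 10 mg/kg intraperitoneally. Blood and brain were collected 2 h later, and plasma was frozen at −80 °C. Plasma (1:5 v/v) and brain (1:5 w/v) were mixed with acetonitrile, and brain was probe-sonicated. Drug levels were measured by LC–MS/MS against standards prepared in plasma or in blank brain matrix.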

[2] = target: Mitogen-activated protein kinase 10 (Homo sapiens, UniProt P53779); assay: Inhibition of JNK3 (unknown origin)-mediated ATF2 Thr71 phosphorylation by HTRF assay
Summary of the method: (§2)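 The kinase reaction used biotinylated ATF2 substrate with ATP. The phospho-Thr71-ATF2 product was detected by HTRF with a Europium-cryptate labeled anti-phospho-Thr71-ATF2 antibody. IC50 values are averages of two or more experiments.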

[3] = Oral bioavailability in Sprague-Dawley rat at 2 mg/kg; type: ADME, organism-based; details: in vivo
Summary of the method: (§3)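 Rats received compound intravenously at 1 mg/kg or by oral gavage at 2 mg/kg. Blood was sampled at 5, 15 and 30 min and at 1, 2, 4, 6 and 8 h into EDTA tubes, and plasma was obtained by centrifugation. Plasma proteins were precipitated with acetonitrile, and drug levels were quantified by LC–MS/MS.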

[4] = Plasma clearance in Sprague-Dawley rat at 1 mg/kg, iv and 2 mg/kg, po; type: ADME, organism-based; summary of the method: as §3
[5] = target: Mitogen-activated protein kinase 8 (Homo sapiens, UniProt P45983); assay: Inhibition of JNK1 (unknown origin)-mediated ATF2 Thr71 phosphorylation by HTRF assay; summary of the method: as §2
Homo sapiens = species: Homo sapiens; assay: Selectivity ratio of IC50 for JNK1 (unknown origin) to IC50 for JNK3 (unknown origin)
[6] = Plasma concentration in C57BL6 mouse at 10 mg/kg, ip after 2 hrs; type: ADME, organism-based; design: dose 10 mg/kg, route intraperitoneal; summary of the method: as §1
[7] = AUC in Sprague-Dawley rat at 1 mg/kg, iv and 2 mg/kg, po; type: ADME, organism-based; details: plasma; summary of the method: as §3
[8] = Half life in Sprague-Dawley rat at 1 mg/kg, iv and 2 mg/kg, po; type: ADME, organism-based; details: in vivo; summary of the method: as §3
[9] = target: Mitogen-activated protein kinase 10 (Rattus norvegicus, UniProt P49187); assay: Inhibition of JNK3-mediated c-Jun phosphorylation in rat INS-1 cells after 3 hrs by ELISA; type: cell-based, INS1
[10] = Half life in rat liver microsomes; type: ADME, Microsome
[11] = Half life in human liver microsomes; type: ADME, Microsome

Sequence of Mitogen-activated protein kinase 10 (Homo sapiens, UniProt P53779) (P53779 whole entry): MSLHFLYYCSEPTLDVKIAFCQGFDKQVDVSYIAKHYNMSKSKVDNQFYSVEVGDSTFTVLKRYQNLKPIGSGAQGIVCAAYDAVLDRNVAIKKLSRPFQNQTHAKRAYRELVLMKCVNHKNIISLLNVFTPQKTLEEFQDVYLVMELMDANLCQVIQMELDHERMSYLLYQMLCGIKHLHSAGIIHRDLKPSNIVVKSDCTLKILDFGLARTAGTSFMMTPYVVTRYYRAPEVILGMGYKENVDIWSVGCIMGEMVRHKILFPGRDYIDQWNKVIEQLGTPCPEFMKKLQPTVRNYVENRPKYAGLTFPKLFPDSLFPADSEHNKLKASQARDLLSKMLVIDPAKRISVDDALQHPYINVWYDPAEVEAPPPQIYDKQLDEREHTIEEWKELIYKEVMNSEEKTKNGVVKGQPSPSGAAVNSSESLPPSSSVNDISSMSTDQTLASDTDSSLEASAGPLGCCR
Sequence of Mitogen-activated protein kinase 8 (P45983 whole entry): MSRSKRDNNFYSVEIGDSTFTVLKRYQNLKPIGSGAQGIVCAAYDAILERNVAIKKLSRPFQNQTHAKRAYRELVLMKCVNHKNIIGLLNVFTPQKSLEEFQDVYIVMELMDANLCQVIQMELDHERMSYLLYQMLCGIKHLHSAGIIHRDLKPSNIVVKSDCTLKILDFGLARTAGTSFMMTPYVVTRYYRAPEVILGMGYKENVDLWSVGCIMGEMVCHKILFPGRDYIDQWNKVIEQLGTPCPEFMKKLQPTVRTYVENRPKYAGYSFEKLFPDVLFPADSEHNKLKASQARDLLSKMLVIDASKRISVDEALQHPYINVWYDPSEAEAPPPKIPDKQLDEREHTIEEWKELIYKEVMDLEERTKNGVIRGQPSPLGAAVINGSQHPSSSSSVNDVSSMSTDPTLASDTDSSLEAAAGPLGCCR
Sequence of Mitogen-activated protein kinase 10 (Rattus norvegicus, UniProt P49187) (P49187 whole entry): as the sequence (P53779 whole entry) above, with Q27H, Y32S, I33V, A34V counted along it

| SMILES | concentration at 2 h [1] | IC50 [2] | bioavailability [3] | clearance [4] | IC50 [5] | Ratio IC50 (Homo sapiens) | concentration at 2 h [6] | AUC [7] | half-life [8] | IC50 [9] | half-life [10] | half-life [11] |
| --- | --- | --- | --- | --- | --- | --- | --- | --- | --- | --- | --- | --- |
| COc1cc(NC(=O)c2cccc(-n3ncc4cc(Nc5ccccc5F)ccc43)c2)cc(OC)c1OC | 50 nM | 9 nM | 5% | 57 mL/min/kg | 73 nM | 5 | 790 nM | 0.05 µM·h | 90 min | – | – | – |
| O=C(NCCN1CCOCC1)c1ccnc(-n2ncc3cc(Nc4ccccc4Cl)ccc32)c1 | 1400 nM | 120 nM | 5% | 54 mL/min/kg | 2300 nM | 10 | 530 nM | 0.01 µM·h | 30 min | 5300 nM | – | – |
| O=C(NCCN1CCOCC1)c1cccc(-n2ncc3cc(Nc4ccccn4)ccc32)c1 | – | 1400 nM | – | – | 7100 nM | 5 | – | – | – | – | – | – |
| O=C(NCCCN1CCOCC1)c1cccc(-n2ncc3cc(Nc4ccccc4F)ccc32)c1 | – | 22 nM | – | – | – | 5 | – | – | – | – | – | – |
| CN1CCN(CCNC(=O)c2cccc(-n3ncc4cc(Nc5c(Cl)cccc5Cl)ccc43)c2)CC1 | 810 nM | 50 nM | 20% | 34 mL/min/kg | 1200 nM | 5 | 2120 nM | 0.38 µM·h | 120 min | – | – | – |
| O=C(NCCN1CCOCC1)c1cccc(-n2ncc3cc(Nc4ccccc4Cl)ccc32)n1 | – | 640 nM | – | – | 7010 nM | 10 | – | – | – | – | – | – |
| Cc1cccc(NC(=O)c2cccc(-n3ncc4cc(Nc5ccccc5C)ccc43)c2)c1 | – | 250 nM | – | – | – | 5 | – | – | – | – | – | – |
| COc1cc(NC(=O)c2cccc(-n3ncc4cc(Nc5ccccc5Cl)ccc43)c2)cc(OC)c1OC | – | 12 nM | – | – | 93 nM | 5 | – | – | – | – | – | – |
| Cc1cccc(Nc2ccc3c(cnn3-c3cccc(C(=O)NCCN4CCN(C5CCC5)CC4)c3)c2)c1Cl | 3900 nM | 40 nM | 27% | 25 mL/min/kg | 970 nM | 5 | 1200 nM | 0.72 µM·h | 198 min | – | – | – |
| O=C(NCCN1CCOCC1)c1cccc(-n2ncc3cc(Nc4ccccc4Cl)ccc32)c1 | 550 nM | 54 nM | – | – | 750 nM | 5 | 560 nM | – | – | 4100 nM | – | – |
| O=C(NCCN1CCOCC1)c1cccc(-n2ncc3cc(Nc4ccccc4)cnc32)c1 | – | 170 nM | – | – | 1200 nM | 10 | – | – | – | – | – | – |
| CCOc1ccc(NC(=O)c2cccc(-n3ncc4cc(Nc5ccccc5F)ccc43)c2)cc1OC | – | 46 nM | – | – | 430 nM | 5 | – | – | – | – | – | – |
| COc1cc(NC(=O)c2cccc(-n3ncc4cc(Nc5ccccc5C)ccc43)c2)cc(OC)c1OC | – | 59 nM | – | – | – | 5 | – | – | – | – | – | – |
| O=C(NCCCN1CCOCC1)c1ccc(-n2ncc3cc(Nc4ccccc4Cl)ccc32)cc1 | 690 nM | 33 nM | – | – | 920 nM | – | 240 nM | – | – | ≥ 20000 nM | – | – |
| O=C(NCCN1CCOCC1)c1cccc(-n2ncc3cc(Nc4ccccc4Cl)ncc32)c1 | – | 80 nM | – | – | 1300 nM | 10 | – | – | – | – | – | – |
| CN1CCN(CCNC(=O)c2cncc(-n3ncc4cc(Nc5c(Cl)cccc5Cl)ccc43)c2)CC1 | – | 110 nM | – | – | – | 10 | – | – | – | – | – | – |
| NC(=O)c1cccc(-n2ncc3cc(Nc4ccccc4F)ccc32)c1 | – | 63 nM | – | – | 730 nM | 5 | – | – | – | – | – | – |

The next lines start with the values.

| concentration at 2 h [1] | IC50 [2] | bioavailability [3] | clearance [4] | IC50 [5] | Ratio IC50 (Homo sapiens) | concentration at 2 h [6] | AUC [7] | half-life [8] | IC50 [9] | half-life [10] | half-life [11] | SMILES |
| --- | --- | --- | --- | --- | --- | --- | --- | --- | --- | --- | --- | --- |
| – | 43 nM | – | – | – | 5 | – | – | – | – | – | – | COc1ccccc1Nc1ccc2c(cnn2-c2cccc(C(=O)NCCCN3CCOCC3)c2)c1 |
| – | 35 nM | – | – | 800 nM | 5 | – | – | – | ≥ 20000 nM | – | – | O=C(NCCO)c1cccc(-n2ncc3cc(Nc4ccccc4Cl)ccc32)c1 |
| 570 nM | 15 nM | 6% | 123 mL/min/kg | 410 nM | 5 | 280 nM | 0.01 µM·h | 30 min | – | 5.6 min | 8.6 min | O=C(NCCCN1CCOCC1)c1cccc(-n2ncc3cc(Nc4ccccc4Cl)ccc32)c1 |
| – | 1100 nM | – | – | ≥ 20000 nM | > 25 | – | – | – | – | – | – | Cc1cccc(CC(=O)Nc2cnn(-c3cccc(C(=O)NC4CCOC(C)(C)C4)c3)c2)c1 (stereo not given) |
| – | 77 nM | – | – | 1380 nM | 5 | – | – | – | – | – | – | O=C(NCCN1CCOCC1)c1cccc(-n2ncc3cc(Nc4c(Cl)cccc4Cl)ccc32)c1 |
| – | > 20000 nM | – | – | – | – | – | – | – | – | – | – | COc1cc(NC(=O)c2cccc(-n3cc(Nc4nc5ccccc5[nH]4)cn3)c2)cc(OC)c1OC |
| 30 nM | 120 nM | 7% | 79 mL/min/kg | 470 nM | 5 | 350 nM | 0.5 µM·h | 18 min | – | 6 min | 8.9 min | Cc1cccc(NC(=O)c2cccc(-n3ncc4cc(Nc5ccccc5F)ccc43)c2)c1 |
| – | 24 nM | – | – | 200 nM | 10 | – | – | – | – | 5.8 min | 12.8 min | COc1cc(NC(=O)c2cccc(-n3ncc4cc(Nc5ccccc5)ccc43)c2)cc(OC)c1OC |
| – | 640 nM | – | – | – | 10 | – | – | – | – | – | – | O=C(NCCN1CCOCC1)c1cc(-n2ncc3cc(Nc4c(Cl)cccc4Cl)ccc32)ccn1 |
| – | 38 nM | – | – | 170 nM | 5 | – | – | – | – | – | – | Cc1cc(NC(=O)c2cccc(-n3ncc4cc(Nc5ccccc5F)ccc43)c2)ccc1N1CCOCC1 |
| – | 32 nM | – | – | 160 nM | 5 | – | – | – | – | – | – | Cc1cc(NC(=O)c2cccc(-n3ncc4cc(Nc5ccccc5Cl)ccc43)c2)ccc1N1CCOCC1 |
